Reference: ChEMBL document CHEMBL4190208, “Design, synthesis and characterization of novel quinacrine analogs that preferentially kill cancer over non-cancer cells through the down-regulation of Bcl-2 and up-regulation of Bax and Bad” (Eur J Med Chem, 2017)
The source made the active and inactive calls. No cut-off for these calls is given here.

Columns and labels:
MCF7 [1] = assay: Cytotoxicity against human MCF7 cells assessed as growth inhibition after 48 hrs by SRB assay; type: functional, cell-based; settings: MCF7, 48 h
Method in brief: (§1)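 Cells seeded at 5000–10,000 per well and exposed continuously for 48 h to seven concentrations ([…]). DMSO stocks were diluted in medium, final DMSO ≤0.1%, and matched DMSO medium served as the negative control. Viable cell mass was read by SRB. IC50 is the concentration giving 50% growth decrease versus control. Values are the mean of triplicates from at least two independent experiments.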

184B5 [2] = assay: Cytotoxicity against human 184B5 cells assessed as growth inhibition after 48 hrs by SRB assay; type: cell-based; settings: 184B5, 48 h; method in brief: as §1
MDA-MB-468 [3] = assay: Cytotoxicity against human MDA-MB-468 cells assessed as growth inhibition after 48 hrs by SRB assay; type: functional, cell-based; settings: MDA-MB-468, 48 h; method in brief: as §1
MDA-MB-231 [4] = assay: Cytotoxicity against human MDA-MB-231 cells assessed as growth inhibition after 48 hrs by SRB assay; type: functional, cell-based; settings: MDA-MB-231, 48 h; method in brief: as §1
MDA-MB-231 [5] = assay: Induction of apoptosis in human MDA-MB-231 cells assessed as upregulation of Bax expression at 6 uM after 24 to 72 hrs by Western blot method; type: functional, cell-based
MDA-MB-231 [6] = assay: Induction of apoptosis in human MDA-MB-231 cells assessed as change in cell morphology at 6 uM after 24 hrs by acridine orange/ethidium bromide staining-based confocal microscopic method; type: functional
MCF-10A = assay: Cytotoxicity against human MCF10A cells assessed as growth inhibition after 48 hrs by SRB assay; type: cell-based; method in brief: as §1
MDA-MB-231 [7] = assay: Induction of apoptosis in human MDA-MB-231 cells assessed as upregulation of Bad expression at 6 uM after 24 to 72 hrs by Western blot method; type: functional, cell-based
MDA-MB-231 [8] = assay: Induction of apoptosis in human MDA-MB-231 cells assessed as downregulation of Bcl-2 expression at 6 uM after 24 to 72 hrs by Western blot method; type: functional, cell-based
MCF7 [9] = assay: Induction of apoptosis in human MCF7 cells at 6 uM after 24 hrs by TUNEL assay; type: functional, cell-based
HeLa = assay: Anticlonogenic activity against human HeLa cells at 3.5 uM after 12 days; type: functional, cell-based
MCF7 [10] = assay: Anticlonogenic activity against human MCF7 cells at 3.5 uM after 12 days; type: functional, cell-based
[11] = Selectivity index, ratio of IC50 for human MCF10A cells to IC50 for human MCF7 cells; type: toxicity; settings: MCF10A cells versus MCF7 cells, read-out: Ratio IC50
MDA-MB-231 [12] = assay: Effect on Bcl-XL levels in human MDA-MB-231 cells at 6 uM after 24 to 72 hrs by Western blot method; type: functional, cell-based
MDA-MB-231 [13] = assay: Induction of apoptosis in human MDA-MB-231 cells at 6 uM after 24 hrs by TUNEL assay; type: functional, cell-based
MCF7 [14] = assay: Induction of apoptosis in human MCF7 cells assessed as upregulation of Bad expression at 4 to 6 uM after 48 hrs by Western blot method; type: functional, cell-based
184B5 [15] = assay: Cell cycle arrest in human 184B5 cells assessed as accumulation at sub-G1 phase at 6 uM after 48 hrs by flow cytometric method; type: ADME, cell-based; settings: 184b5, 48 h
MDA-MB-231 [16] = assay: Cell cycle arrest in human MDA-MB-231 cells assessed as accumulation at sub-G1 phase at 6 uM after 48 hrs by flow cytometric method; type: functional, cell-based
MDA-MB-231 [17] = assay: Induction of apoptosis in human MDA-MB-231 cells assessed as increase in cytochrome c levels in mitochondria at 6 uM after 24 to 72 hrs by Western blot method; type: functional, cell-based
MDA-MB-231 [18] = assay: Induction of apoptosis in human MDA-MB-231 cells assessed as increase in PARP cleavage at 6 uM after 24 hrs by Western blot method; type: functional, cell-based
MDA-MB-468 [19] = assay: Anticlonogenic activity against human MDA-MB-468 cells at 3.5 uM after 12 days; type: functional, cell-based
[20] = Selectivity index, ratio of IC50 for human MCF10A cells to IC50 for human MDA-MB-231 cells; type: toxicity; settings: MCF10A cells versus MDA-MB-231 cells, read-out: Ratio IC50

## COc1ccc2nc3cc(Cl)ccc3c(NCCCN3C(=O)CSC3c3ccccc3[N+](=O)[O-])c2c1 (stereo not given)
MCF7 [1]
  IC50: 3.68 µM
184B5 [2]
  IC50: 30.2 µM
MDA-MB-468 [3]
  IC50: 3.2 µM
MDA-MB-231 [4]
  IC50: 4.16 µM

## COc1ccc2nc3cc(Cl)ccc3c(NCCCN3C(=O)CSC3c3ccc(N(C)C)cc3)c2c1 (stereo not given)
MCF7 [1]
  IC50: 3.78 µM
184B5 [2]
  IC50: 16.4 µM
MDA-MB-468 [3]
  IC50: 3.32 µM
MDA-MB-231 [4]
  IC50: 4.25 µM

## COc1ccc2nc3cc(Cl)ccc3c(NCCCN3C(=O)CSC3c3ccc(C)cc3)c2c1 (stereo not given)
MCF7 [1]
  IC50: 3.26 µM
184B5 [2]
  IC50: 7.98 µM
MDA-MB-468 [3]
  IC50: 3.59 µM
MDA-MB-231 [4]
  IC50: 2.93 µM

## COc1ccc2nc3cc(Cl)ccc3c(NCCCN3C(=O)CSC3c3ccc(F)cc3F)c2c1 (stereo not given)
MCF7 [1]
  IC50: 2.97 µM
184B5 [2]
  IC50: 4.14 µM
MDA-MB-468 [3]
  IC50: 4.15 µM
MDA-MB-231 [4]
  IC50: 1.8 µM

## COc1ccc2nc3cc(Cl)ccc3c(NCCCN3C(=O)CSC3c3ccc[nH]3)c2c1 (stereo not given)
MCF7 [1]
  IC50: 10.6 µM
184B5 [2]
  IC50: 18.4 µM
MDA-MB-468 [3]
  IC50: 4.52 µM
MDA-MB-231 [4]
  IC50: 6.4 µM

## COc1ccc2nc3cc(Cl)ccc3c(NCCCN3C(=O)CSC3c3c(F)cccc3F)c2c1 (stereo not given)
MCF7 [1]
  IC50: 1.24 µM
MDA-MB-231 [5]
  Activity: Active
184B5 [2]
  IC50: 16.2 µM
MDA-MB-231 [6]
  Activity: Active
MCF-10A
  IC50: 18.2 µM
MDA-MB-231 [7]
  Activity: Active
MDA-MB-231 [8]
  Activity: Active
MCF7 [9]
  Activity: Active
HeLa
  Activity: Active
MCF7 [10]
  Activity: Active
[11]
  selectivity ratio: 14.7
MDA-MB-231 [12]
  Activity: inactive
MDA-MB-231 [13]
  Activity: Active
MCF7 [14]
  Activity: Active
184B5 [15]
  Activity: Non-Toxic
MDA-MB-231 [16]
  Activity: Active
MDA-MB-231 [17]
  Activity: Active
MDA-MB-231 [18]
  Activity: Active
MDA-MB-468 [3]
  IC50: 2.4 µM
MDA-MB-231 [4]
  IC50: 1.92 µM
MDA-MB-468 [19]
  Activity: Active
[20]
  selectivity ratio: 7.6

## COc1ccc2nc3cc(Cl)ccc3c(NCCCN3C(=O)CSC3c3ccc(Cl)cc3Cl)c2c1 (stereo not given)
MCF7 [1]
  IC50: 4.1 µM
184B5 [2]
  IC50: 7.22 µM
MDA-MB-468 [3]
  IC50: 4.15 µM
MDA-MB-231 [4]
  IC50: 4.05 µM

## COc1ccc2nc3cc(Cl)ccc3c(NCCCN3C(=O)CSC3c3ccccc3)c2c1 (stereo not given)
MCF7 [1]
  IC50: 3.23 µM
184B5 [2]
  IC50: 8.06 µM
MDA-MB-468 [3]
  IC50: 2.54 µM
MDA-MB-231 [4]
  IC50: 3.55 µM

## COc1ccc2nc3cc(Cl)ccc3c(NCCCN3C(=O)CSC3c3ccc(Cl)cc3)c2c1 (stereo not given)
MCF7 [1]
  IC50: 3.96 µM
184B5 [2]
  IC50: 4.58 µM
MDA-MB-468 [3]
  IC50: 4.19 µM
MDA-MB-231 [4]
  IC50: 3.73 µM

## COc1ccc2nc3cc(Cl)ccc3c(NCCCN3C(=O)CSC3c3ccccc3Cl)c2c1 (stereo not given)
MCF7 [1]
  IC50: 3.87 µM
184B5 [2]
  IC50: 13.2 µM
MDA-MB-468 [3]
  IC50: 3.89 µM
MDA-MB-231 [4]
  IC50: 3.85 µM

## COc1ccc2nc3cc(Cl)ccc3c(NCCCN3C(=O)CSC3c3ccccc3Br)c2c1 (stereo not given)
MCF7 [1]
  IC50: 4 µM
184B5 [2]
  IC50: 21.6 µM
MDA-MB-468 [3]
  IC50: 4.38 µM
MDA-MB-231 [4]
  IC50: 3.63 µM

## COc1ccc2nc3cc(Cl)ccc3c(NCCCN3C(=O)CSC3c3ccc([N+](=O)[O-])cc3)c2c1 (stereo not given)
MCF7 [1]
  IC50: 4.36 µM
184B5 [2]
  IC50: 17.8 µM
MDA-MB-468 [3]
  IC50: 4.87 µM
MDA-MB-231 [4]
  IC50: 3.86 µM

## COc1ccc2nc3cc(Cl)ccc3c(NCCCN3C(=O)CSC3c3ccc(F)cc3)c2c1 (stereo not given)
MCF7 [1]
  IC50: 3.07 µM
184B5 [2]
  IC50: 12.1 µM
MDA-MB-468 [3]
  IC50: 4.26 µM
MDA-MB-231 [4]
  IC50: 1.89 µM

## COc1ccc2nc3cc(Cl)ccc3c(NCCCN3C(=O)CSC3c3cccs3)c2c1 (stereo not given)
MCF7 [1]
  IC50: 3.31 µM
184B5 [2]
  IC50: 18 µM
MDA-MB-468 [3]
  IC50: 4.61 µM
MDA-MB-231 [4]
  IC50: 6.76 µM

## COc1ccc2nc3cc(Cl)ccc3c(NCCCN3C(=O)CSC3c3ccc(Br)cc3)c2c1 (stereo not given)
MCF7 [1]
  IC50: 3.71 µM
184B5 [2]
  IC50: 4.88 µM
MDA-MB-468 [3]
  IC50: 3.68 µM
MDA-MB-231 [4]
  IC50: 3.74 µM

## COc1ccc2nc3cc(Cl)ccc3c(NCCCN3C(=O)CSC3c3c(Cl)cccc3Cl)c2c1 (stereo not given)
MCF7 [1]
  IC50: 4.01 µM
184B5 [2]
  IC50: 28.3 µM
MDA-MB-468 [3]
  IC50: 4.04 µM
MDA-MB-231 [4]
  IC50: 3.98 µM

## COc1ccc2nc3cc(Cl)ccc3c(NCCCN3C(=O)CSC3c3ccccc3F)c2c1 (stereo not given)
MCF7 [1]
  IC50: 2.93 µM
184B5 [2]
  IC50: 8.16 µM
MDA-MB-468 [3]
  IC50: 3.91 µM
MDA-MB-231 [4]
  IC50: 1.95 µM

## COc1ccc2nc3cc(Cl)ccc3c(NCCCN3C(=O)CSC3c3ccnc4ccccc34)c2c1 (stereo not given)
MCF7 [1]
  IC50: 6.55 µM
184B5 [2]
  IC50: 13.1 µM
MDA-MB-468 [3]
  IC50: 6.64 µM
MDA-MB-231 [4]
  IC50: 3.7 µM

## COc1ccc2nc3cc(Cl)ccc3c(NCCCN3C(=O)CSC3c3c(F)cccc3Cl)c2c1 (stereo not given)
MCF7 [1]
  IC50: 3.04 µM
184B5 [2]
  IC50: 8.07 µM
MDA-MB-468 [3]
  IC50: 3.96 µM
MDA-MB-231 [4]
  IC50: 2.12 µM

## COc1ccc2nc3cc(Cl)ccc3c(NCCCN3C(=O)CSC3c3ccco3)c2c1 (stereo not given)
MCF7 [1]
  IC50: 4.78 µM
184B5 [2]
  IC50: 13.4 µM
MDA-MB-468 [3]
  IC50: 5.58 µM
MDA-MB-231 [4]
  IC50: 1.97 µM

## COc1ccc2nc3cc(Cl)ccc3c(NCCCN3C(=O)CSC3c3ccncc3)c2c1 (stereo not given)
MCF7 [1]
  IC50: 2.27 µM
184B5 [2]
  IC50: 16.8 µM
MDA-MB-468 [3]
  IC50: 5.1 µM
MDA-MB-231 [4]
  IC50: 1.11 µM

## COc1ccc2nc3cc(Cl)ccc3c(NCCCN3C(=O)CSC3C3CCCCC3)c2c1 (stereo not given)
MCF7 [1]
  IC50: 3.81 µM
184B5 [2]
  IC50: 3.14 µM
MDA-MB-468 [3]
  IC50: 3.75 µM
MDA-MB-231 [4]
  IC50: 3.86 µM

## COc1ccc2nc3cc(Cl)ccc3c(NCCCN3C(=O)CSC3c3ccc(N(c4ccccc4)c4ccccc4)cc3)c2c1 (stereo not given)
MCF7 [1]
  IC50: 10.4 µM
184B5 [2]
  IC50: 17.8 µM
MDA-MB-468 [3]
  IC50: 14.4 µM
MDA-MB-231 [4]
  IC50: 17.6 µM
